Source: PubChem BioAssay (Broad Institute)
T cruzi HTS: inhibitors of intracellular Trypanosoma cruzi, primary screen, cell-based, plate reader, single point, set 2; intracellular Trypanosoma cruzi in host cells; activity score (inhibition), % at 5.01 µM; actives 4.9% (n = 22,000); AID 651903, 2012; in the data active means activity score above about 55%;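 further: parasites and compound incubated about four days before reading; 0% = median of neutral control wells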
INS-1E ATP HTS: protection of INS-1E cells from cytokine death, primary screen, ATP luminescence, single point; protection from cytokine-induced ATP loss, % at 10 µM; INS-1E cytokine-induced death, 48 h; normalised: neutral wells 0, positive control 100; actives 0.1% (n = 20,000);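 active means mean replicate protection from cytokine-induced ATP loss at least 50% and at least 75% of replicates each reaching 50%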
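Material: INS-1E rat cells; Quantity: 8000 cells/well; Buffer or medium: phenol-red-free RPMI with 5% fetal bovine serum; Probe or stimulus: cytokine cocktail of IFN-γ, TNF-α and IL-1β; Compound dosing: single test concentration per compound, delivered by pin transfer; Incubation: 48 h co-treatment, 10 min post-lysis read; Signal: CellTiter-Glo luminescence.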
A1 apoptosis 2: A1 inhibitors via caspase activation, primary screen, cell-based, luminescence, HTS, two replicates; MEF A1-2A-BIM cells, caspase-Glo luminescence, 3 h; percent of clofoctol response, DMSO zero; caspase activation, % (no concentration beside the values); 24,000 tested, under 10 active; in the data active means caspase activation above about 5.9%
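system = A1-2A-BIM-expressing MEF cells | quantity = 2500 MEF cells/well | dosing = 50 nL compound per well, pinned | schedule = overnight cell settling, then 3 h compound exposure, 37 °C | signal = luminescence from DEVD-luciferin Caspase-Glo reagent, 1:1 in 50 mM HEPES, 1 h RT | read-out = Caspase-3/7 activation, seen as rise in luminescence signal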
* hit, by the source's call. The full list was thinned out, with hits kept by preference.

`C[C@H]1CN([C@@H](C)CO)C(=O)Cc2cc(N(C)C)ccc2O[C@@H]1CN(C)Cc1ccc(Cl)c(Cl)c1` gave T cruzi HTS 72* and INS-1E ATP HTS -8.
`C[C@H](CO)N1C[C@H](C)[C@H](CN(C)Cc2ccc(C(=O)Nc3ccccc3N)cc2)Oc2ccc(NC(=O)Cc3ccccc3)cc2CC1=O` gave T cruzi HTS 64* and INS-1E ATP HTS 45.
`C[C@H]1CN([C@@H](C)CO)C(=O)Cc2cc(NC(=O)Nc3ccccc3)ccc2O[C@@H]1CN(C)Cc1ccc(Oc2ccccc2)cc1` gave T cruzi HTS 49 and INS-1E ATP HTS -26.
For C[C@H](CO)N1C[C@H](C)[C@@H](CN(C)Cc2ccc(Cl)c(Cl)c2)Oc2ccc(NC(=O)Nc3ccc(F)cc3)cc2CC1=O the results were A1 apoptosis 2 0.
For COc1ccc(CN(C)C[C@@H]2Oc3ccc(NC(=O)Nc4ccccc4)cc3CC(=O)N([C@@H](C)CO)C[C@H]2C)cc1 the results were A1 apoptosis 2 0.
`COc1ccc(NC(=O)Nc2ccc3c(c2)CC(=O)N([C@H](C)CO)C[C@@H](C)[C@@H](CN(C)Cc2ccc(C(F)(F)F)cc2)O3)cc1` gave T cruzi HTS 67* and INS-1E ATP HTS -11.
For C[C@@H]1CN([C@@H](C)CO)C(=O)c2cccc(NS(=O)(=O)c3ccc(Cl)cc3)c2O[C@H]1CN(C)Cc1ccc(C(=O)Nc2ccccc2N)cc1 the results were T cruzi HTS 56*, INS-1E ATP HTS -1 and A1 apoptosis 2 -1.
Screening C[C@H](CO)N1C[C@H](C)[C@H](CN(C)S(=O)(=O)c2ccccc2)Oc2ncc(C#Cc3ccc(F)cc3)cc2C1=O returned T cruzi HTS 52 and A1 apoptosis 2 0.
C[C@H](CO)N1C[C@H](C)[C@@H](CN(C)Cc2ccc(Oc3ccccc3)cc2)Oc2ccc(NC(=O)C3CCCCC3)cc2CC1=O was read as A1 apoptosis 2 0.
For O=C(NO)c1cccc(C(=O)N/N=C/c2ccc(CO)o2)c1 the results were T cruzi HTS -26 and INS-1E ATP HTS 5.
C[C@@H]1CN([C@@H](C)CO)C(=O)Cc2cc(NC(=O)Nc3cccc4ccccc34)ccc2O[C@H]1CN(C)CC1CC1 was read as A1 apoptosis 2 1.
Screening O=C(NCc1nc2ccccc2[nH]1)C1=C[C@@H](c2coc3ccccc3c2=O)C[C@@H](OCc2ccc(CO)cc2)O1 returned A1 apoptosis 2 -1.
`C[C@@H]1CN([C@@H](C)CO)C(=O)Cc2cc(NC(=O)Nc3ccc(C(F)(F)F)cc3)ccc2O[C@@H]1CN(C)Cc1ccc(-c2ccccc2)cc1` gave T cruzi HTS 67*, INS-1E ATP HTS -2 and A1 apoptosis 2 1.
Screening C=CCOc1ccccc1/C=N/NC(=O)CCCCCCC(=O)OC returned T cruzi HTS -26, INS-1E ATP HTS 8 and A1 apoptosis 2 1.
`C[C@@H]1CN([C@H](C)CO)C(=O)c2cccc(NC(=O)c3nc4ccccc4s3)c2O[C@@H]1CN(C)C(=O)Nc1ccc(C(F)(F)F)cc1` gave T cruzi HTS -26 and INS-1E ATP HTS -67.
Screening COc1ccc(NC(=O)Nc2cccc3c2O[C@H](CN(C)Cc2ccc(C(=O)Nc4ccccc4N)cc2)[C@@H](C)CN([C@@H](C)CO)C3=O)cc1 returned T cruzi HTS 56* and INS-1E ATP HTS 24.
Screening Cc1ccc(/C=N/NC(=O)CCCCCCC(=O)Nc2ccccc2O)o1 returned T cruzi HTS -4, INS-1E ATP HTS 9 and A1 apoptosis 2 1.
COC(=O)CCCCCCC(=O)N/N=C/c1c(CO)cnc(C)c1O was read as T cruzi HTS -2, INS-1E ATP HTS 36 and A1 apoptosis 2 -1.
`C#CCOc1ccc(/C=N/NC(=O)c2cccc(C(=O)NO)c2)cc1` gave T cruzi HTS -4, INS-1E ATP HTS -7 and A1 apoptosis 2 -8.
`COc1ccc(NC(=O)Nc2ccc3c(c2)CC(=O)N([C@H](C)CO)C[C@@H](C)[C@@H](CN(C)Cc2ccc(Oc4ccccc4)cc2)O3)cc1` gave T cruzi HTS 72* and INS-1E ATP HTS -22.
C[C@@H]1CN([C@H](C)CO)C(=O)c2cc(NS(=O)(=O)c3ccc(F)cc3)ccc2O[C@@H](C)CCCCO[C@H]1CN(C)Cc1ccc(C(F)(F)F)cc1 was read as A1 apoptosis 2 2.
Screening COC(=O)CCCCCCC(=O)N/N=C/c1ccc(OCCCN(C)C)cc1 returned T cruzi HTS 81* and INS-1E ATP HTS 9.
For Cc1ccc(S(=O)(=O)Nc2ccc3c(c2)C(=O)N([C@H](C)CO)C[C@H](C)[C@H](CN(C)Cc2ccc(C(F)(F)F)cc2)OCCCC[C@@H](C)O3)cc1 the results were T cruzi HTS 66* and INS-1E ATP HTS -36.
For C[C@H](CO)N1C[C@H](C)[C@@H](CN(C)Cc2ccc(C(=O)Nc3ccccc3N)cc2)Oc2c(NS(=O)(=O)c3ccc(Cl)cc3)cccc2C1=O the results were T cruzi HTS 49 and INS-1E ATP HTS -15.
`COc1ccc(S(=O)(=O)NC2CCN(Cc3cccc(OCCO)c3)CC2)cc1` gave A1 apoptosis 2 0.
`C[C@@H]1CN([C@@H](C)CO)C(=O)c2cccc(NC(=O)c3ccc(-c4nccs4)cc3)c2O[C@@H]1CN(C)Cc1ccc(C(F)(F)F)cc1` gave T cruzi HTS 70*, INS-1E ATP HTS -65 and A1 apoptosis 2 1.
`C[C@H](O)[C@H](O)[C@@H](O)[C@@H](O)/C=N/NC(=O)c1ccccn1` gave T cruzi HTS -6, INS-1E ATP HTS 8 and A1 apoptosis 2 0.
Screening O=C(CCCCCC(=O)N/N=C/c1ccc([N+](=O)[O-])c(O)c1)NO returned T cruzi HTS 12, INS-1E ATP HTS -3 and A1 apoptosis 2 0.
For Cc1noc(C)c1S(=O)(=O)Nc1ccc2c(c1)CC(=O)N([C@@H](C)CO)C[C@H](C)[C@@H](CN(C)Cc1ccc(C(F)(F)F)cc1)O2 the results were T cruzi HTS 61* and INS-1E ATP HTS 0.
Screening C[C@@H]1CN([C@H](C)CO)C(=O)c2cccc(NC(=O)CCCCCC(=O)Nc3ccccc3N)c2O[C@H]1CN(C)Cc1ccc(-c2ccccc2)cc1 returned T cruzi HTS 71* and INS-1E ATP HTS -7.
For COC(=O)CCCCCCC(=O)N/N=C/c1cc(Br)cc(Br)c1O the results were T cruzi HTS 62*, INS-1E ATP HTS 14 and A1 apoptosis 2 1.
Screening C=CCNC(=O)[C@H]1[C@@H]2C(=O)O[C@@H](c3ccccc3)[C@@H](c3ccccc3)N2[C@@H](c2ccc(O)cc2)[C@]12C(=O)Nc1ccc(C#CC3(O)CCCCCC3)cc12 returned A1 apoptosis 2 -1.
`O=C(NO)c1cccc(C(=O)N/N=C/c2ccccn2)c1` gave T cruzi HTS -12, INS-1E ATP HTS 3 and A1 apoptosis 2 0.
